Screens (PubChem BioAssay)
S1P1 ag pot: S1P1 agonists and agonism potentiators, primary screen, cell-based, primary and confirmation screens, CRE-bla reporter. Sphingosine 1-phosphate receptor 1 (Homo sapiens), P21453. S1P1 CRE-bla cells, forskolin, beta-lactamase FRET, potentiator mode; S1P1 agonist co-added at EC20, 2 nM; 100% = saturating reference agonist, 0% = basal. activation, % at 9.5 µM. 0.57% of 56,000 active;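 active = activation above a cutoff set at the mean activation of all tested compounds plus 3 SD, cut at about 54% in these data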;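 note: forskolin at 4 µM as EC80 and the EC20 agonist is SEW2871; 100% = SEW2871 at its EC100 plus forskolin at EC80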
Target sequence (P21453 whole entry, looked up): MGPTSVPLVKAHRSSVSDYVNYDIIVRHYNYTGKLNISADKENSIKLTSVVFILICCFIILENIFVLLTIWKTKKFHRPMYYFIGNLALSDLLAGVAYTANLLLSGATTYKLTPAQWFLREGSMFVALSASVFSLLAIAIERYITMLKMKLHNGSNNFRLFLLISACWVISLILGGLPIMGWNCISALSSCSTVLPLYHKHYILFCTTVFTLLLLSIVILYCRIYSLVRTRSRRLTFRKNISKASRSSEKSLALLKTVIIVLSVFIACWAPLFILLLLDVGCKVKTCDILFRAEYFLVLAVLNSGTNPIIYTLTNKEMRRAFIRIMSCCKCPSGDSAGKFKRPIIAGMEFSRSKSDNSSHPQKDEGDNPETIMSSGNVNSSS
HTR1E antagonist: 5-HT1E receptor antagonists, primary screen, cell-based, HTS | 5-hydroxytryptamine receptor 1E (Homo sapiens), P28566 | CHO 5-HT1E Ga15 NFAT-bla reporter, FRET, antagonist | inhibition, % at 6 µM | 0.99% of 65,000 active;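 active = inhibition above a set limit, the mean inhibition across every tested compound plus 3 SD, cut at about 29% in these data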;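 note: signal is the 460 over 535 nm emission ratio of beta-lactamase substrate; 0% = agonist plus DMSO wells and 100% = wells without agonist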
HTR1A agonist: human 5-HT1a receptor agonists, primary screen, cell-based, CHO, Ga15 NFAT-bla reporter | CHO 5-HT1a Ga15 NFAT-bla reporter, FRET ratio; 0% basal, 100% maximal reference agonist | activation, % at 10 µM | 0.56% of 65,000 active;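 active = activation above the screen-wide mean activation plus 3 SD, cut at about 19% in these data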;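 note: 0% = DMSO wells and 100% = 5-CT at EC100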
S1P3 ag: human S1P3 receptor agonists, primary screen, cell-based, primary and confirmation, NFAT-BLA reporter. S1P3 NFAT-BLA reporter cells, agonism, FRET ratio; relative to 1 µM S1P, basal subtracted. activation, % at 4.5 µM. 0.1% of 60,000 active. AID 373, 2006;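 active = activation above the screen-wide mean plus 3 SD, cut at about 4.5% in these data, passing the limit was not always enough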
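Measure – % activation relative to 1 µM S1P (100%), per plate · System – stable CHO line with human S1P3, Gα16, NFAT-BLA reporter · Timing – cells plated overnight, compound 4 h 37 °C, substrate 2 h RT · Technique – fluorescent BLA substrate, ex 405 nm, em 460/535 nm ratio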
5HT1E ag: 5-HT1E receptor agonists, primary screen, cell-based, HTS | 5-hydroxytryptamine receptor 1E (Homo sapiens), P28566 | CHO 5-HT1E Ga15 NFAT-bla reporter, FRET; 0% DMSO wells, 100% control agonist wells | activation, % at 6 µM | 0.69% of 65,000 active | AID 574, 2007;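 active = activation above a set limit, the screen-wide mean activation plus 3 SD, cut at about 8.5% in these data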;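 note: 100% = positive control agonist at 1 µM giving full maximal response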
5-HT1A blocker: human 5-HT1a receptor antagonists, primary screen, cell-based, CHO, Ga15 NFAT-bla reporter; CHO 5-HT1a Ga15 NFAT-bla reporter, antagonist mode; 5-hydroxytryptamine receptor 1A (Homo sapiens), P08908; 0.68% of 62,000 active; inhibition, % at 10 µM;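 active = inhibition above the mean of all tested compounds plus 3 SD, cut at about 43% in these data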;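 note: receptor stimulated by 5-CT agonist at 100 nM near EC80; beta-lactamase reporter measured by ratiometric fluorescence of a cleavable substrate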
Active calls of the source: *; x = not tested or not shown. An excerpt weighted towards active compounds, which were near 2.9% of everything screened.

SMILES	S1P1 ag pot	HTR1E antagonist	HTR1A agonist	S1P3 ag	5HT1E ag	5-HT1A blocker
COc1cc2c(cc1OC)C1=C(C#N)CCC(=O)N1CC2	x	49*	0	1	0	8
CCOC(=O)CSC1=C(C#N)C(c2ccc(C)o2)CC(=O)N1 (stereo unspecified)	-11	43*	-3	-1	0	34
CCCOc1ccc(N2C(=O)CC(N3CCN(c4nc5ccccc5s4)CC3)C2=O)cc1 (stereo unspecified)	-16	-18	1	-2	4	-18
COc1ccc(-c2cc(C(=O)Nc3ccccc3SC)no2)cc1OC	-6	-15	2	-1	1	-14
Cc1ccc(C(=O)C2CCN(CC(=O)Nc3ccc4c(c3)OCCO4)CC2)cc1	22	-4	0	0	2	-12
C=CCn1c(=N)c(C(=O)NCCCOC)cc2c(=O)n3ccccc3nc21	-26	-3	20*	2	6	-18
CC(C)Cc1nnc(NC(=O)CSc2ncn[nH]2)s1	-14	2	112*	0	6	-8
CCN(CC)c1ccc(NC(=O)c2cccc(OC)c2)c(C)c1	0	1	-1	-1	0	18
c1cncc(-c2nc3c4ccccc4nc(N4CCC(N5CCCCC5)CC4)n3n2)c1	-41	-8	-1	0	-1	-13
Cn1c(C(=O)N(Cc2ccccc2)Cc2ccccn2)cc2sccc21	-2	2	1	0	-1	22
COc1ccc(NC(=O)CN(c2cc(C)cc(C)c2)S(=O)(=O)c2c(C)n[nH]c2C)cc1	0	13	-1	-1	0	4
CCOCC(=O)Nc1ccc(S(=O)(=O)NCCc2ccccc2)cc1	x	6	-3	-1	0	-4
Cc1ccc(C2=Nc3ccccc3NC(C)(c3ccc(C)o3)C2)o1 (stereo unspecified)	-1	21	-1	-1	17*	49*
COc1cc2c(cc1OC)C1=C(C#N)CC/C(=N\S(=O)(=O)c3ccccc3)N1CC2	-34	66*	3	2	1	5
Clc1ccc2[nH]c3c(NCC4CCCO4)ncnc3c2c1 (stereo unspecified)	35	32*	4	0	0	11
c1ccc(Cn2nnc3c(Nc4ccc5c(c4)OCO5)nc(C4CC4)nc32)cc1	39	0	22*	-1	2	20
CC1CCN(c2oc(-c3ccccc3Cl)nc2C#N)CC1	6	37*	1	0	0	x
Cc1cc(/C=N/n2cnnc2)c(C)n1-c1ccc(OCc2ccccc2F)cc1	142*	29*	-3	-1	0	36
CSc1cccc(-n2cc(-c3ccc4c(c3)OCO4)[nH]c2=O)c1	x	12	-3	x	0	25
CCOC(=O)C1CCN(C(c2cccnc2)c2c(NC(=O)c3ccco3)sc(C)c2C)CC1 (stereo unspecified)	-18	-3	3	2	52*	18
Cc1csc(SCC(=O)c2cc(C)n(Cc3cccs3)c2C)n1	86*	-3	-2	0	0	8
COc1ccccc1-n1cnc2cc(NCc3ccco3)ccc21	12	34*	0	-1	-2	29
COc1c[nH]n(C2CCCCC2)c(=O)c1=O	-9	-4	-1	0	2	-7
CCOC(=O)/N=C(/NC(=O)Nc1ccc(C(=O)OCC)cc1)OC	20	13	1	-1	9.3*	-5
Cc1[nH]c2ccc(C(=O)OCCN(C)C)cc2c1C	2	-6	0	0	31*	-11
SMILES	S1P1 ag pot	HTR1E antagonist	HTR1A agonist	S1P3 ag	5HT1E ag	5-HT1A blocker
C=CCn1c(=O)c(C#N)cc2c(=O)n3ccccc3nc21	-80	-28	43*	5.2*	16*	-44
CCCCCCNC(=O)c1c(N)n(/N=C/c2ccco2)c2nc3ccccc3nc12	-3	2	31*	0	3	-8
Cc1cccc(-n2c(CNC(=O)c3ccccc3)nnc2SCC(=O)Nc2nccs2)c1	-3	-6	-2	0	0	-4
N#CCSc1nc2sc3c(c2c(=O)n1C1CCCCC1)CCCC3	-8	6	7	1	13*	x
CCCCC(=O)NC(Nc1nc(C2CC2)cs1)(C(=O)OCC)C(F)(F)F (stereo unspecified)	-20	11	0	5.3*	0	16
CCOC(=O)N1CCC(Nc2c(NCCN3CCN(Cc4ccccc4)CC3)c(=O)c2=O)CC1	-8	7	0	-1	0	0
COc1ccc(NC(=O)C2CCN(Cc3cnn(-c4ccccc4)c3-n3cccc3)CC2)cc1OC	x	1	-2	x	0	13
COc1cc2c(cc1OC)/C(=C/C#N)NC(C)(C)C2	-15	44*	-1	0	-1	46*
Cc1cc(C)n(CC2CC(=O)N(c3ccc(Cl)c(Cl)c3)C2=O)n1 (stereo unspecified)	-12	-11	0	-1	0	x
CCN1CCN(c2nc3c(c(=O)[nH]c(=O)n3C)n2CCCSc2ncccn2)CC1	2	0	62*	0	0	-6
Cc1oc(-c2ccc(Cl)cc2)nc1CN1CCCC(C(=O)N2CCN(C(=O)c3ccco3)CC2)C1 (stereo unspecified)	22	-8	1	-2	0	-2
c1ccc2c(CC3=NCCN3)cccc2c1	-2	-19	4	-1	9.2*	x
O=C(NCc1cccnc1)c1ccc(Cl)c(Cl)c1	-13	-7	1	0	0	-7
CCOC(=O)c1sc2c(c1C)C(c1cccs1)C1=C(CCCC1=O)N2 (stereo unspecified)	-94	6	22*	1	6	-4
COc1ccccc1C1N(c2ccc(Cl)cc2)C(=O)C2CCCN21 (stereo unspecified)	7	7	0	0	15*	3
N#CCCCn1c(-c2ccccc2)noc1=O	0	5	-2	-1	0	-5
CN(CCCCCNC(=O)/C=N/O)Cc1ccccc1	7	-11	-1	-4	-1	x
COc1ccc(OC)c(C2=Nn3c(nnc3-c3cc(OC)c(OC)c(OC)c3)SC2)c1	-33	44*	3	1	3	14
